Experiments:
[1] = tested on: Human immunodeficiency virus 1; assay: Antiviral activity against HIV1 3B in MT4 cells; type: functional, organism-based; conditions: Human immunodeficiency virus 1, 3B
In short: (§1)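 MT-4 cells at 4.5 × 10⁵ cells/mL were infected with 100 CCID₅₀/mL of HIV-1 or HIV-2. Viable cells were then counted after trypan blue staining, and EC₅₀ was derived from these viable-cell counts.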

[2] = tested on: Human immunodeficiency virus 2; assay: Antiviral activity against HIV2 ROD in MT4 cells; type: functional, organism-based; conditions: Human immunodeficiency virus 2, ROD; in short: as §1
MT4 = assay: Cytotoxicity against MT4 cells; type: functional; conditions: Homo sapiens
In short: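 Exponentially growing MT-4 cells were resuspended at 5 × 10⁵ cells/mL in RPMI 1640 with 20% FBS and 20% IL-2. They were infected with HIV-1 IIIB (100 × TCID₅₀ per well) for 1 h at 37 °C, with mock-infected cells run in parallel. The suspension was diluted 6-fold onto serially diluted compound and incubated for 5 days at 37 °C in 5% CO₂. MTS staining was read at 492 nm.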

[3] = tested on: Human immunodeficiency virus 1; assay: Antiviral activity against HIV1 3B in CEM cells; type: functional, organism-based; conditions: Human immunodeficiency virus 1, 3B, CCRF-CEM
In short: (§2)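 CEM cells at 4.5 × 10⁵ cells/mL were infected with 100 CCID₅₀/mL of HIV-1 or HIV-2. Giant-cell formation was scored microscopically. EC₅₀ was the concentration preventing syncytium formation by 50%.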

[4] = tested on: Human immunodeficiency virus 2; assay: Antiviral activity against HIV2 ROD in CEM cells; type: functional, organism-based; conditions: Human immunodeficiency virus 2, ROD, CCRF-CEM; in short: as §2
Hepatitis B virus = assay: Antiviral activity against HBV in HepG2 2.2.15 cells; type: functional, organism-based
In short: (§3)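 HepG2 2.2.15 cells, which produce HBV constitutively, were seeded at 5 × 10³ per well. Drug-containing medium was replaced every other day for 9 days. Virions in the supernatant were captured on anti-HBsAg plates, and their DNA was quantified by PCR against an HBV standard curve and normalized to untreated cells. For cell growth, monolayers were ethanol-fixed and stained with bisbenzimide H33342, and fluorescence was compared with untreated cells. SI = CC₅₀/EC₅₀.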

HepG2 [5] = assay: Cytotoxicity against HepG2 2.2.15 cells; type: functional; conditions: Homo sapiens; in short: as §3
Cynomolgus monkey [6] = assay: Metabolic stability in cynomolgus monkey liver S9 fraction; type: ADME, Macaca fascicularis
In short: (§4)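 Pooled cynomolgus S9 (liver or intestinal segments), test compound 10 µM final, 37 °C, DMSO <1% final; reaction started with NADPH 2.5 mM final. Aliquots taken at 0 (preincubation), 10, 20, 30 and 60 min, quenched with cold acetonitrile, centrifuged; supernatant parent measured by LC/MS/MS. Stability given as % remaining from pre- vs postincubation peak areas.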

Cynomolgus monkey [7] = assay: Metabolic stability in cynomolgus monkey intestine S9 fraction; type: ADME, Macaca fascicularis; in short: as §4
HepG2 [8] = assay: Selectivity index, CC50 for HepG2 2.2.15 cells/EC50 for HBV; type: functional; in short: as §3
CEM cells (Homo sapiens) = assay: Cytotoxicity against CEM cells

| SMILES | EC50 [1] [µM] | EC50 [2] [µM] | CC50 (MT4) [µM] | EC50 [3] [µM] | EC50 [4] [µM] | EC50 (Hepatitis B virus) [µM] | CC50 (HepG2 [5]) [µM] | Stability (Cynomolgus monkey [6]) [%] | Stability (Cynomolgus monkey [7]) [%] | Ratio CC50/EC50 (HepG2 [8]) | CC50 (CEM cells (Homo sapiens)) [µM] |
| --- | --- | --- | --- | --- | --- | --- | --- | --- | --- | --- | --- |
| COC(=O)[C@H](C)NP(=O)(OC[C@H]1C=C[C@@H](n2cnc3c(N)ncnc32)C1)Oc1ccccc1 (stereo partly specified) | 0.03 | 0.043 | 6.4 | 0.13 | 0.09 | 0.017 | 1280 | 24 | 74 | 75000 | 18.1 |
| COC(=O)CNP(=O)(OC[C@H]1C=C[C@@H](n2cnc3c(N)ncnc32)C1)Oc1ccccc1 (stereo partly specified) | 4.35 | 5.73 | > 100 | 13.5 | 20 | 0.086 | > 2 | 46 | 85 |  | ≥ 250 |
| CCOC(=O)c1cccc(OP(=O)(N[C@@H](C)C(=O)OC)OC[C@H]2C=C[C@@H](n3cnc4c(N)ncnc43)C2)c1 (stereo partly specified) | 0.053 | 0.033 | 4.39 | 0.065 | 0.08 | 0.004 | > 2 | 19 | 42 |  | 8.39 |
| COC(=O)[C@H](CCSC)NP(=O)(OC[C@H]1C=C[C@@H](n2cnc3c(N)ncnc32)C1)Oc1ccccc1 (stereo partly specified) | 0.16 | 0.21 | > 5 | 0.53 | 1 | 0.03 | 16 | 0 | 66 |  | 85.8 |
| COC(=O)[C@H](Cc1ccc(O)cc1)NP(=O)(OC[C@H]1C=C[C@@H](n2cnc3c(N)ncnc32)C1)Oc1ccccc1 (stereo partly specified) | 0.58 | 0.72 | 26.9 | 5.33 | 18.1 | 0.05 | > 2 | 0 | 0 |  | 110 |
| C[C@H](NP(=O)(OC[C@H]1C=C[C@@H](n2cnc3c(N)ncnc32)C1)Oc1ccccc1)C(=O)OCC(C)(C)C (stereo partly specified) | 0.043 | 0.03 | > 10 | 0.067 | 0.083 | 0.003 | 13 | 0 | 57 |  | 19.5 |
| COC(=O)C[C@H](NP(=O)(OC[C@H]1C=C[C@@H](n2cnc3c(N)ncnc32)C1)Oc1ccccc1)C(=O)OC (stereo partly specified) | 0.32 | 0.26 | > 16 | 1.1 | 3.5 | 0.05 | > 2 | 4 | 8 |  | > 50 |
| COC(=O)[C@H](CC(C)C)NP(=O)(OC[C@H]1C=C[C@@H](n2cnc3c(N)ncnc32)C1)Oc1ccccc1 (stereo partly specified) | 0.19 | 0.13 | > 5 | 0.42 | 0.56 | 0.01 | 20 | 0 | 75 |  | 70 |
| CC[C@H](C)[C@H](NP(=O)(OC[C@H]1C=C[C@@H](n2cnc3c(N)ncnc32)C1)Oc1ccccc1)C(=O)OC (stereo partly specified) | 0.96 | 1.13 | > 5 | 2.1 | 3.5 | 0.06 | 76 | 0 | 69 |  | 118 |

From ChEMBL document CHEMBL1138881, “Application of phosphoramidate ProTide technology significantly improves antiviral potency of carbocyclic adenosine derivatives” (J Med Chem, 2006)
